Experimental data as given in ChEMBL document CHEMBL1150814, “Schizanrins [corrected] B, C, D, and E, four new lignans from Kadsura matsudai and their antihepatitis activities” (J Nat Prod, 2001).
Converted amounts (≈) assume the structure as drawn. The source made the active and inactive calls. The calls are words filed in the database; no cut-off is given here.

What was measured:
[1] = system: Hepatitis B virus; assay: Antiviral activity against Hepatitis B virus infected in human MS-G2 cells assessed as inhibition of surface antigen secretion at 20 ug/ml after 3 days by ELISA; type: functional
Method in brief: (§1)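 MS-G2 cells (HepG2 transfected with two copies of HBV genome, secreting virus) grown in RPMI-1640 with 10% fetal calf serum at 37 °C, 5% CO2. Seeded 3 × 10^5 cells/well, attached overnight, then given compound in DMSO (1, 5, 10, 20 μg/mL; DMSO ≤2.5 μL/mL; DMSO-only control). Media collected at 3 days. HBsAg and HBeAg measured by ELISA at 490 nm. % inhibition taken relative to control.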

[2] = system: Hepatitis B virus; assay: Antiviral activity against Hepatitis B virus infected in human MS-G2 cells assessed as inhibition of early antigen secretion at 10 ug/ml after 3 days by ELISA; type: functional; parameters: scale not given: the % may be the effect or the level left; method in brief: as §1
[3] = system: Hepatitis B virus; assay: Antiviral activity against Hepatitis B virus infected in human MS-G2 cells assessed as inhibition of surface antigen secretion at 10 ug/ml after 3 days by ELISA; type: functional; parameters: scale not given: the % may be the effect or the level left; method in brief: as §1
[4] = Cytotoxicity against human MS-G2 cells at 10 ug/ml by AST method; type: cell-based
Method in brief: (§2)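 Cell damage in compound-treated MS-G2 cultures was measured by aspartate transaminase (AST) kit. AST above 25 IU/L was taken as indicating cell damage or lysis.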

[5] = system: Human immunodeficiency virus; assay: Antiviral activity against HIV replication in human H9 lymphocytes; type: functional, organism-based
[6] = Cytotoxicity against human MS-G2 cells at 20 ug/ml by AST method; type: cell-based; method in brief: as §2
[7] = system: Hepatitis B virus; assay: Antiviral activity against Hepatitis B virus infected in human MS-G2 cells assessed as inhibition of early antigen secretion at 20 ug/ml after 3 days by ELISA; type: functional; method in brief: as §1
[8] = system: H9; assay: Cytotoxicity against human H9 cells; type: cell-based

Row | Structure (SMILES) | Activity [1] | Activity [2] [%] | Activity [3] [%] | Activity [4] [IU/L] | Activity [5] | Activity [6] [IU/L] | Activity [7] | IC50 [8] [µg/mL]
1 | CC=C(C)C(=O)O[C@@H]1c2cc3c(c(O)c2-c2c(cc(OC)c(OC)c2OC)C[C@@H](C)[C@H]1C)OCO3 | Toxic | 25.8 | <25 | 16.8 | inactive | 47.8 | Toxic | 
2 | COC1=C(OC)C(=O)[C@]23COc4c5c(cc(c42)[C@H](OC(=O)/C=C/c2ccccc2)[C@H](C)[C@H](C)CC3=C1)OCO5 [SCHIARISANRIN D] | <25% | 27 | <25 | 20.1 |  | 22 | 42.9% | 
3 | COc1cc2c(c(OC)c1OC)-c1c(cc3c(c1O)OCO3)[C@@H](OC(=O)c1ccccc1)[C@H](C)[C@H](C)C2 [SCHIZARIN E] | Toxic | 31.8 | <25 | 20.2 | inactive | 44.3 | Toxic | 2.08 (≈ 4.11 µM)
4 | CCC(C)C(=O)O[C@H]1c2cc3c(c4c2C(C(=O)C(=O)OC)(CO4)/C(=C\C(=O)OC)C[C@@H](C)[C@H]1C)OCO3 (stereo partly specified) [TAIWANSCHIRIN A] | <25% | <25 | <25 | 14.1 |  | 14.8 | 43% | 
5 | CCC(C)C(=O)O[C@@H]1c2cc3c(c(O)c2-c2c(cc(OC)c(OC)c2OC)C[C@@H](C)[C@H]1C)OCO3 (stereo partly specified) [SCHIZARIN B] | 54.9% | 40.7 | 42.6 | 17.6 | inactive | 15.5 | 42.1% | 
6 | CCCCCC(=O)O[C@@H]1c2cc3c(c(O)c2-c2c(cc(OC)c(OC)c2OC)C[C@@H](C)[C@H]1C)OCO3 [SCHIZARIN C] | Toxic | <25 | <25 | 16 | inactive | 35.9 | Toxic | 
